Test results from ChEMBL document CHEMBL5724801, “EUbOPEN Chemogenomics Library - Multiplex” (2024).
Several values for one entry are separate records, joined by “and”; a condition that tells them apart may be missing. Equal values may be shown once.

Tested on: HEK-293T
Experiment: Multiplex assay against HEK293T
Type: toxicity, cell-based
Settings: human
Outline: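 Values for tubulin, mitochondrial-mass and membrane-permeability phenotypes are per cents of cells with healthy nuclei. These cells were identified by CellPathfinder machine-learning gating of live cells that had been stained at seeding with Hoechst33342, BioTracker Green Microtubule Cytoskeleton Dye, MitoTracker Red and Annexin V Alexa Fluor 680 and imaged on a CQ1 microscope at 37°C and 5% CO2 after compound addition. The gating first set Hoechst high-intensity objects apart from normal cells, then split normal cells into healthy, pyknosed or fragmented nuclei, and pyknosed cells into mitotic or apoptotic.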

[1] = 12 h, 1 µM, compound concentration 1 uM
[2] = 12 h, 10 µM, compound concentration 10 uM
[3] = 24 h, 1 µM, compound concentration 1 uM
[4] = 24 h, 10 µM, compound concentration 10 uM
[5] = 48 h, 1 µM, compound concentration 1 uM
[6] = 48 h, 10 µM, compound concentration 10 uM

O=c1cccc2n1C[C@@H]1CNC[C@H]2C1 [CYTISINICLINE]
Population Apoptotic (%) [1]: 13.38% and 21.1% | Population Fragmented Nuclei (%) [1]: 1.29% and 6.54% | Population Healthy Nuclei (%) [1]: 52.75% and 22.22% | Population Hoechst High Intensity Objects (%) [1]: 0.64% and 0% | Population Membrane Permeable-Phenotype (%) [1]: 0.61% and 0% | Population Mitochondria Different-Phenotype (%) [1]: 39.26% and 17.65% | Population Mitotic Cells (%) [1]: 86.62% and 78.9% | Population Normal (%) [1]: 99.36% and 100% | Population Pyknosed Nuclei (%) [1]: 45.95% and 71.24% | Total Cell Count [1]: 311 and 153 | Population Apoptotic (%) [2]: 15.45% and 10.14% | Population Fragmented Nuclei (%) [2]: 3.17% and 4.62% | Population Hoechst High Intensity Objects (%) [2]: 0% | Population Membrane Permeable-Phenotype (%) [2]: 0.66% and 0% | Population Mitochondria Different-Phenotype (%) [2]: 17.11% and 7.41% | Population Mitotic Cells (%) [2]: 84.55% and 89.86% | Population Normal (%) [2]: 100% | Population Pyknosed Nuclei (%) [2]: 43.31% and 79.77% | Total Cell Count [2]: 284 and 173 | Population Apoptotic (%) [3]: 15.52% and 25.56% | Population Fragmented Nuclei (%) [3]: 1.39% and 3.33% | Population Healthy Nuclei (%) [3]: 75.5% and 36.67% | Population Hoechst High Intensity Objects (%) [3]: 0.2% and 0% | Population Membrane Permeable-Phenotype (%) [3]: 1.32% and 5.45% | Population Mitochondria Different-Phenotype (%) [3]: 17.41% and 14.55% | Population Mitotic Cells (%) [3]: 84.48% and 74.44% | Population Normal (%) [3]: 99.8% and 100% | Population Pyknosed Nuclei (%) [3]: 23.11% and 60% | Population Tubulin-Different-Phenotype (%) [3]: 11.08% and 16.36% | Population Apoptotic (%) [4]: 18.82% and 14.41% | Population Fragmented Nuclei (%) [4]: 2.13% and 5.14% | Population Healthy Nuclei (%) [4]: 81.43% and 42.99% | Population Hoechst High Intensity Objects (%) [4]: 0% | Population Membrane Permeable-Phenotype (%) [4]: 0.24% and 0% | Population Mitochondria Different-Phenotype (%) [4]: 15.44% and 7.61% | Population Mitotic Cells (%) [4]: 81.18% and 85.59% | Population Normal (%) [4]: 100% | Population Tubulin-Different-Phenotype (%) [4]: 7.6% and 1.09% | Total Cell Count [4]: 517 and 214 | Population Fragmented Nuclei (%) [5]: 2.45% and 3.98% | Population Healthy Nuclei (%) [5]: 88.37% and 61.69% | Population Hoechst High Intensity Objects (%) [5]: 0% | Population Membrane Permeable-Phenotype (%) [5]: 2.27% and 1.61% | Population Mitochondria Different-Phenotype (%) [5]: 16.42% and 20.97% | Population Mitotic Cells (%) [5]: 94.29% and 66.67% | Population Normal (%) [5]: 100% | Population Apoptotic (%) [6]: 9.77% and 19.7% | Population Fragmented Nuclei (%) [6]: 5.36% and 2.25% | Population Healthy Nuclei (%) [6]: 85.61% and 79.15% | Population Hoechst High Intensity Objects (%) [6]: 0.14% and 0% | Population Membrane Permeable-Phenotype (%) [6]: 5.39% and 1.78% | Population Mitochondria Different-Phenotype (%) [6]: 8.88% and 16.01% | Population Mitotic Cells (%) [6]: 90.23% and 80.3% | Population Normal (%) [6]: 99.86% and 100% | Population Pyknosed Nuclei (%) [6]: 9.03% and 18.59%

C[C@@H]1C[C@H]2[C@@H]3CCC4=CC(=O)C=C[C@]4(C)[C@@]3(F)[C@@H](O)C[C@]2(C)[C@@]1(O)C(=O)CO [DEXAMETHASONE]
Population Apoptotic (%) [1]: 37% and 53% | Population Fragmented Nuclei (%) [1]: 8% and 7% | Population Healthy Nuclei (%) [1]: 78% and 80% | Population Hoechst High Intensity Objects (%) [1]: 2% and 8% | Population Membrane Permeable-Phenotype (%) [1]: 1% and 0% | Population Mitochondria Different-Phenotype (%) [1]: 45% and 62% | Population Mitotic Cells (%) [1]: 62% and 46% | Population Normal (%) [1]: 97% and 91% | Population Pyknosed Nuclei (%) [1]: 12% | Population Tubulin-Different-Phenotype (%) [1]: 24% and 26% | Total Cell Count [1]: 420 and 372 | Population Apoptotic (%) [2]: 37% and 44% | Population Fragmented Nuclei (%) [2]: 7% and 5% | Population Healthy Nuclei (%) [2]: 79% and 81% | Population Hoechst High Intensity Objects (%) [2]: 6% and 14% | Population Membrane Permeable-Phenotype (%) [2]: 0% | Population Mitochondria Different-Phenotype (%) [2]: 44% and 69% | Population Mitotic Cells (%) [2]: 62% and 55% | Population Normal (%) [2]: 93% and 85% | Population Pyknosed Nuclei (%) [2]: 13% | Population Tubulin-Different-Phenotype (%) [2]: 33% and 39% | Total Cell Count [2]: 374 and 436 | Population Apoptotic (%) [3]: 31% and 42% | Population Fragmented Nuclei (%) [3]: 9% and 12% | Population Healthy Nuclei (%) [3]: 78% and 79% | Population Hoechst High Intensity Objects (%) [3]: 4% and 7% | Population Membrane Permeable-Phenotype (%) [3]: 0% | Population Mitochondria Different-Phenotype (%) [3]: 30% and 45% | Population Mitotic Cells (%) [3]: 68% and 57% | Population Normal (%) [3]: 95% and 92% | Population Pyknosed Nuclei (%) [3]: 12% and 8% | Population Tubulin-Different-Phenotype (%) [3]: 17% | Total Cell Count [3]: 569 and 499 | Population Apoptotic (%) [4]: 36% and 44% | Population Fragmented Nuclei (%) [4]: 8% and 9% | Population Healthy Nuclei (%) [4]: 74% and 79% | Population Hoechst High Intensity Objects (%) [4]: 6% and 15% | Population Membrane Permeable-Phenotype (%) [4]: 0% | Population Mitochondria Different-Phenotype (%) [4]: 30% and 43% | Population Mitotic Cells (%) [4]: 63% and 56% | Population Normal (%) [4]: 93% and 84% | Population Pyknosed Nuclei (%) [4]: 16% and 11% | Population Tubulin-Different-Phenotype (%) [4]: 29% and 22% | Total Cell Count [4]: 453 and 513 | Population Apoptotic (%) [5]: 30% and 27% | Population Fragmented Nuclei (%) [5]: 15% | Population Healthy Nuclei (%) [5]: 77% and 78% | Population Hoechst High Intensity Objects (%) [5]: 1% and 3% | Population Membrane Permeable-Phenotype (%) [5]: 1% and 0% | Population Mitochondria Different-Phenotype (%) [5]: 18% and 27% | Population Mitotic Cells (%) [5]: 69% and 72% | Population Normal (%) [5]: 98% and 96% | Population Pyknosed Nuclei (%) [5]: 7% and 6% | Population Tubulin-Different-Phenotype (%) [5]: 12% and 15% | Total Cell Count [5]: 915 and 685 | Population Apoptotic (%) [6]: 25% and 50% | Population Fragmented Nuclei (%) [6]: 15% and 16% | Population Healthy Nuclei (%) [6]: 76% | Population Hoechst High Intensity Objects (%) [6]: 3% and 6% | Population Membrane Permeable-Phenotype (%) [6]: 0% | Population Mitochondria Different-Phenotype (%) [6]: 18% and 28% | Population Mitotic Cells (%) [6]: 75% and 49% | Population Normal (%) [6]: 96% and 93% | Population Pyknosed Nuclei (%) [6]: 7% | Population Tubulin-Different-Phenotype (%) [6]: 14% and 19% | Total Cell Count [6]: 760 and 756

Cl.NCCc1ccc(O)c(O)c1 [DOPAMINE HYDROCHLORIDE]
Population Apoptotic (%) [1]: 31% and 54% | Population Fragmented Nuclei (%) [1]: 6% and 7% | Population Healthy Nuclei (%) [1]: 77% and 78% | Population Hoechst High Intensity Objects (%) [1]: 10% and 6% | Population Membrane Permeable-Phenotype (%) [1]: 0% | Population Mitochondria Different-Phenotype (%) [1]: 54% and 58% | Population Mitotic Cells (%) [1]: 68% and 46% | Population Normal (%) [1]: 89% and 93% | Population Pyknosed Nuclei (%) [1]: 16% and 14% | Population Tubulin-Different-Phenotype (%) [1]: 36% and 18% | Total Cell Count [1]: 324 and 372 | Population Apoptotic (%) [2]: 46% and 37% | Population Fragmented Nuclei (%) [2]: 5% | Population Healthy Nuclei (%) [2]: 77% and 83% | Population Hoechst High Intensity Objects (%) [2]: 6% and 5% | Population Membrane Permeable-Phenotype (%) [2]: 0% | Population Mitochondria Different-Phenotype (%) [2]: 57% and 51% | Population Mitotic Cells (%) [2]: 53% and 62% | Population Normal (%) [2]: 93% and 94% | Population Pyknosed Nuclei (%) [2]: 17% and 11% | Population Tubulin-Different-Phenotype (%) [2]: 43% and 23% | Total Cell Count [2]: 344 and 413 | Population Apoptotic (%) [3]: 44% and 20% | Population Fragmented Nuclei (%) [3]: 9% and 8% | Population Healthy Nuclei (%) [3]: 76% and 85% | Population Hoechst High Intensity Objects (%) [3]: 4% and 5% | Population Membrane Permeable-Phenotype (%) [3]: 1% and 0% | Population Mitochondria Different-Phenotype (%) [3]: 40% and 46% | Population Mitotic Cells (%) [3]: 55% and 79% | Population Normal (%) [3]: 95% and 94% | Population Pyknosed Nuclei (%) [3]: 13% and 5% | Population Tubulin-Different-Phenotype (%) [3]: 19% and 11% | Total Cell Count [3]: 451 and 478 | Population Apoptotic (%) [4]: 39% and 38% | Population Fragmented Nuclei (%) [4]: 7% and 9% | Population Healthy Nuclei (%) [4]: 79% and 83% | Population Hoechst High Intensity Objects (%) [4]: 5% | Population Membrane Permeable-Phenotype (%) [4]: 0% | Population Mitochondria Different-Phenotype (%) [4]: 36% and 40% | Population Mitotic Cells (%) [4]: 60% and 61% | Population Normal (%) [4]: 94% | Population Pyknosed Nuclei (%) [4]: 12% and 7% | Population Tubulin-Different-Phenotype (%) [4]: 23% and 15% | Total Cell Count [4]: 393 and 533 | Population Apoptotic (%) [5]: 19% and 23% | Population Fragmented Nuclei (%) [5]: 14% and 10% | Population Healthy Nuclei (%) [5]: 78% and 81% | Population Hoechst High Intensity Objects (%) [5]: 4% | Population Membrane Permeable-Phenotype (%) [5]: 1% and 0% | Population Mitochondria Different-Phenotype (%) [5]: 23% and 20% | Population Mitotic Cells (%) [5]: 80% and 76% | Population Normal (%) [5]: 95% | Population Pyknosed Nuclei (%) [5]: 7% | Population Tubulin-Different-Phenotype (%) [5]: 14% and 7% | Total Cell Count [5]: 785 and 638 | Population Apoptotic (%) [6]: 30% and 17% | Population Fragmented Nuclei (%) [6]: 14% and 12% | Population Healthy Nuclei (%) [6]: 79% and 83% | Population Hoechst High Intensity Objects (%) [6]: 3% and 1% | Population Membrane Permeable-Phenotype (%) [6]: 0% | Population Mitochondria Different-Phenotype (%) [6]: 24% and 17% | Population Mitotic Cells (%) [6]: 70% and 82% | Population Normal (%) [6]: 96% and 98% | Population Pyknosed Nuclei (%) [6]: 6% and 4% | Population Tubulin-Different-Phenotype (%) [6]: 13% and 7% | Total Cell Count [6]: 660 and 859
